Measured values from different studies.
ST14: Suppressor of tumorigenicity 14 protein (ST14, Homo sapiens, UniProt Q9Y5Y6)
CDK2 with cyclin A2: Cyclin-dependent kinase 2, with cyclin A2 (CDK2, Homo sapiens, UniProt P24941)

| target | assay | conditions | measurement | result | Compound |
| --- | --- | --- | --- | --- | --- |
| Angiopoietin-1 receptor (TEK, Homo sapiens, UniProt Q02763) | binding, competition with immobilised ligand | 1 µM | remaining binding | 100% | C=CC(=O)N1CCC(COCC(=O)N2CCN(c3nc(-c4cnc(N)nc4C(F)F)nc(N4CCOC[C@@H]4C)n3)CC2)CC1 |
| ST14 | enzyme activity, inhibitor | 0.1 µM | remaining activity | 90% | N=C(N)NCCC[C@H](NC(=O)[C@@H](NC(=O)[C@H](Cc1cscn1)NC(=O)CCc1ccccc1)C1CC1)C(=O)c1nc2ccccc2s1 |
| Tyrosine-protein kinase ZAP-70 (ZAP70, Homo sapiens, UniProt P43403) | enzyme activity, inhibitor, radiometric | 1 µM | remaining activity | 95% | CNc1ncc2c(/C=C/C(=O)N3CCC(OC)CC3)nn(Cc3cccc(C(F)(F)F)c3)c2n1 |
| ST14 | enzyme activity, inhibitor | 0.1 µM | remaining activity | 61% | N=C(N)NCCC[C@H](NC(=O)[C@@H]1CCCN1C(=O)[C@H](Cc1cscn1)NC(=O)CCc1ccccc1)C(=O)c1nc2ccccc2s1 |
| CDK2 with cyclin A2 | enzyme activity, inhibitor | 1 nM | inhibition | 4.03% | CC(=O)Nc1c(N)nc(SCC(=O)N/N=C/c2ccc([N+](=O)[O-])cc2)[nH]c1=O |
| Serine/threonine-protein kinase pim-1 (PIM1, Homo sapiens, UniProt P11309) | binding, competition with immobilised ligand | 10 µM | remaining binding | 100% | Cc1cc([C@@H](C)Nc2ccccc2C(=O)O)c2nc(N3CCC(F)(F)CC3)c(C#N)c(=O)n2c1 |
| CDK2 with cyclin A2 | enzyme activity, inhibitor | 1 µM | inhibition | 81.4% | CNC(=O)c1cc(Oc2ccc(NC(=O)Nc3ccc(Cl)c(C(F)(F)F)c3)cc2)ccn1 |
| ST14 | enzyme activity, inhibitor | 0.1 µM | remaining activity | 34% | CC(C)(C)C[C@H](NC(=O)[C@H](Cc1cscn1)NC(=O)CCc1ccccc1)C(=O)N[C@@H](CCCNC(=N)N)C(=O)c1nc2ccccc2s1 |
| CDK2 with cyclin A2 | enzyme activity, inhibitor | 200 pM | inhibition | 3.98% | CC(=O)Nc1c(N)nc(SCC(=O)NN)[nH]c1=O |
| Protein kinase C eta type (PRKCH, Homo sapiens, UniProt P24723) | enzyme activity, inhibitor | 1 µM | remaining activity | 115% | COc1cc(-c2cncc3c2CN(C)Cc2cc(N4CCNCC4)ccc2-3)cc(OC)c1OC |
